Measurements reported in ChEMBL document CHEMBL1135907, “Novel 5-substituted 2,4-thiazolidinedione and 2,4-oxazolidinedione derivatives as insulin sensitizers with antidiabetic activities” (J Med Chem, 2002).
pEC50: −log10 of the molar value.

Assays:
Mus musculus [1] = organism: Mus musculus; assay: Plasma lipid-lowering activity at a dosage of 0.005% in the diet in KKAy mice;LA denotes less than 10% reduction at this dosage; type: functional, organism-based
In short: (§1)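 KKAy mice (9–13 weeks old), five per group, on powdered CE-2 diet containing compound at 0.001, 0.005 or 0.01% for 4 d. Plasma triglyceride from orbital-vein blood measured enzymatically and reported as maximum percent reduction from control; Dunnett's test; less than 10% reduction flagged.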

[2] = Plasma glucose-lowering activity at a dosage of 0.005% in the diet in KKA(y) mice.; type: functional, Mus musculus
In short: (§2)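 KKAy mice (9–13 weeks old), five per group, grouped by blood glucose after 3 d on powdered CE-2 chow. Dietary admixture at 0.001, 0.005 or 0.01% for 4 d, food and water ad libitum. Orbital-vein plasma glucose measured enzymatically and expressed as maximum percent reduction versus control; Dunnett's test.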

Mus musculus [3] = organism: Mus musculus; assay: Effective dose for 25% reduction in plasma glucose-lowering activity in KKAy mice; type: functional
In short: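 KKAy mice (9–13 weeks old), five per group, allocated by blood glucose after 3 d on powdered CE-2 chow. Compounds given as dietary admix at three levels chosen from first screening, 4 d ad libitum. Orbital-vein plasma glucose assayed enzymatically. Dose in mg/kg/d computed from food intake and body weight; ED25 derived by linear regression.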

Rattus norvegicus [4] = organism: Rattus norvegicus; assay: (§3) Effective dose for 25% reduction in glucose-lowering activity in Wistar fatty rats; type: functional
In short: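 Wistar fatty rats (10–15 weeks old), five per group, allocated by plasma glucose and triglyceride. Oral dosing by stomach tube once daily for 6 d at three doses, suspended in 0.5% methyl cellulose; CE-2 pellets and water ad libitum. Tail-vein plasma glucose measured; ED25 taken from the three-dose response by linear regression.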

RXR alpha/PPAR gamma = target: T1, RXR alpha/PPAR gamma (Homo sapiens, UniProt P19793+P37231); assay: Transcriptional activation in COS cells expressing PPAR gamma and RXR alpha
T1 sequence (P37231 whole entry): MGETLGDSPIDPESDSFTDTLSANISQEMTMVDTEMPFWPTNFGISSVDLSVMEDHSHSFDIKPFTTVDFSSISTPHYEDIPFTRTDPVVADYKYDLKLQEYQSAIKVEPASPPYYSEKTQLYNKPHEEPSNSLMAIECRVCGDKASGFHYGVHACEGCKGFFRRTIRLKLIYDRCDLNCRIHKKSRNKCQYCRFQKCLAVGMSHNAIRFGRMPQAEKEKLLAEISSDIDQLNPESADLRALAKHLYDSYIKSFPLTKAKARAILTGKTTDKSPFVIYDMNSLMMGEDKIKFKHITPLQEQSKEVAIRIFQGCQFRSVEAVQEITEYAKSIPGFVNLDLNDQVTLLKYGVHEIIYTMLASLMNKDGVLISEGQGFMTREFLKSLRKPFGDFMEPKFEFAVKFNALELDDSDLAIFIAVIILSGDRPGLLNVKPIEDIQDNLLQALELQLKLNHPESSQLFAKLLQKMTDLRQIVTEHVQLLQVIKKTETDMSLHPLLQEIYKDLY
T1 sequence (P19793 whole entry): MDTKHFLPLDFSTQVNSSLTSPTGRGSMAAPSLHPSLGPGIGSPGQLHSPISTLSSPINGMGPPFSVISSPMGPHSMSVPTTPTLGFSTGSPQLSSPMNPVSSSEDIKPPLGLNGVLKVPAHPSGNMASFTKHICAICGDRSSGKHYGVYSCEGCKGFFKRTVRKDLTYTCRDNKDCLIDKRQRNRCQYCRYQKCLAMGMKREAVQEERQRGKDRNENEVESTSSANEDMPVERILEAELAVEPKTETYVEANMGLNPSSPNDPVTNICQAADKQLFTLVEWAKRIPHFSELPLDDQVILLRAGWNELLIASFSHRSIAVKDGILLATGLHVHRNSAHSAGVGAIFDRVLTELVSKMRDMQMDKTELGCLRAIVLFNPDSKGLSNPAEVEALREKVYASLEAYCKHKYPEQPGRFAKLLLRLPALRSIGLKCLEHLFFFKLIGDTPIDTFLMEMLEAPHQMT

Rattus norvegicus [5] = assay: Plasma concentration at a dose of 1 mg/kg in Jc1SD rats after intravenous administration upon racemisation after 5 min; type: functional, organism-based; parameters: dose 1 mg/kg
Rattus norvegicus [6] = assay: Plasma concentration at a dose of 1 mg/kg in Jc1SD rats after intravenous administration upon racemisation after 30 min; type: functional, organism-based; parameters: dose 1 mg/kg
Rattus norvegicus [7] = assay: Plasma concentration of enantiomer at a dose of 1 mg/kg in Jc1SD rats after intravenous administration upon racemisation after 120 min; type: functional, organism-based; parameters: dose 1 mg/kg
Rattus norvegicus [8] = assay: Plasma concentration at a dose of 1 mg/kg in Jc1SD rats after intravenous administration upon racemisation after 120 min; type: functional, organism-based; parameters: dose 1 mg/kg
Rattus norvegicus [9] = assay: Plasma concentration at a dose of 1 mg/kg in Jc1SD rats after intravenous administration upon racemisation after 10 min; type: functional, organism-based; parameters: dose 1 mg/kg
Rattus norvegicus [10] = assay: Plasma concentration of enantiomer at a dose of 1 mg/kg in Jc1SD rats after intravenous administration upon racemisation after 10 min; type: functional, organism-based; parameters: dose 1 mg/kg
Rattus norvegicus [11] = assay: Plasma concentration at a dose of 1 mg/kg in Jc1SD rats after intravenous administration upon racemisation after 60 min; type: functional, organism-based; parameters: dose 1 mg/kg
Rattus norvegicus [12] = assay: Plasma concentration of enantiomer at a dose of 1 mg/kg in Jc1SD rats after intravenous administration upon racemisation after 60 min; type: functional, organism-based; parameters: dose 1 mg/kg
Rattus norvegicus [13] = assay: Plasma concentration at a dose of 1 mg/kg in Jc1SD rats after intravenous administration upon racemisation after 15 min; type: functional, organism-based; parameters: dose 1 mg/kg
Rattus norvegicus [14] = assay: Plasma concentration of enantiomer at a dose of 1 mg/kg in Jc1SD rats after intravenous administration upon racemisation after 15 min; type: functional, organism-based; parameters: dose 1 mg/kg
Rattus norvegicus [15] = assay: Plasma concentration of enantiomer at a dose of 1 mg/kg in Jc1SD rats after intravenous administration upon racemisation after 30 min; type: functional, organism-based; parameters: dose 1 mg/kg
Rattus norvegicus [16] = assay: Plasma concentration of enantiomer at a dose of 1 mg/kg in Jc1SD rats after intravenous administration upon racemisation after 5 min; type: functional, organism-based; parameters: dose 1 mg/kg
Mus musculus [17] = organism: Mus musculus; assay: Plasma glucose-lowering activity at a dosage of 0.01% in the diet in KKAy mice; type: functional; in short: as §2
[18] = Plasma lipid-lowering activity at a dosage of 0.005% in the diet in KKA(y) mice.; type: functional, Mus musculus; in short: as §1
[19] = Plasma lipid-lowering activity at a dosage of 0.01% in the diet in KKAy mice; type: functional, Mus musculus; in short: as §1
Mus musculus [20] = organism: Mus musculus; assay: Effective dose for 25% reduction in plasma lipid-lowering activity in KKAy mice; type: functional
In short: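 Male/female not stated; KKAy mice, 9–13 weeks old, fed powdered CE-2 chow 3 d, grouped (five per group) by blood glucose. Compounds given as dietary admixture at three levels (0.01, 0.005 or 0.001% in diet) for 4 d. Orbital-vein plasma triglyceride measured enzymatically as % reduction vs control; dose (mg/kg/d) from food intake and body weight; ED25 by linear regression.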

Rattus norvegicus [21] = organism: Rattus norvegicus; assay: as §3; type: functional; remark: listed apart in the source
In short: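 Wistar fatty rats, 10–15 weeks old, grouped five per group by plasma glucose and triglyceride. Compound suspended in 0.5% methyl cellulose, given orally by stomach tube once daily for 6 d at three concentrations. Animals had CE-2 pellets and water ad libitum. Plasma glucose measured enzymatically on tail-vein blood. ED25 (mg/kg/d) for 25% reduction from control derived by linear regression over the three doses.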

Rattus norvegicus [22] = assay: Plasma concentrations of S(-)-64 at a dose of 1 mg/kg in Jc1SD rats after intravenous administration after 10 min; type: functional, organism-based; parameters: dose 1 mg/kg
Rattus norvegicus [23] = assay: Plasma concentrations of R(+)-64 at a dose of 1 mg/kg in Jc1SD rats after intravenous administration after 10 min; type: functional, organism-based; parameters: dose 1 mg/kg
Rattus norvegicus [24] = assay: Plasma concentrations of R(+)-64 at a dose of 1 mg/kg in Jc1SD rats after intravenous administration after 30 min; type: functional, organism-based; parameters: dose 1 mg/kg
Rattus norvegicus [25] = assay: Plasma concentrations of S(-)-64 at a dose of 1 mg/kg in Jc1SD rats after intravenous administration after 15 min; type: functional, organism-based; parameters: dose 1 mg/kg
Rattus norvegicus [26] = assay: Plasma concentrations of S(-)-64 at a dose of 1 mg/kg in Jc1SD rats after intravenous administration after 30 min; type: functional, organism-based; parameters: dose 1 mg/kg
Rattus norvegicus [27] = assay: Plasma concentrations of S(-)-64 at a dose of 1 mg/kg in Jc1SD rats after intravenous administration after 5 min; type: functional, organism-based; parameters: dose 1 mg/kg
Rattus norvegicus [28] = assay: Plasma concentrations of R(+)-64 at a dose of 1 mg/kg in Jc1SD rats after intravenous administration after 120 min; type: functional, organism-based; parameters: dose 1 mg/kg
Rattus norvegicus [29] = assay: Plasma concentrations of R(+)-64 at a dose of 1 mg/kg in Jc1SD rats after intravenous administration after 60 min; type: functional, organism-based; parameters: dose 1 mg/kg
Rattus norvegicus [30] = assay: Plasma concentrations of R(+)-64 at a dose of 1 mg/kg in Jc1SD rats after intravenous administration after 15 min; type: functional, organism-based; parameters: dose 1 mg/kg
Rattus norvegicus [31] = assay: Plasma concentrations of S(-)-64 at a dose of 1 mg/kg in Jc1SD rats after intravenous administration after 60 min; type: functional, organism-based; parameters: dose 1 mg/kg
Rattus norvegicus [32] = assay: Plasma concentrations of R(+)-64 at a dose of 1 mg/kg in Jc1SD rats after intravenous administration after 5 min; type: functional, organism-based; parameters: dose 1 mg/kg

Which LA (Mus musculus [1]) does the source give for `Cc1oc(-c2ccccc2)nc1COc1ccc(CC2OC(=O)NC2=O)cc1` (centres undefined) here?
The LA was “Less than 10% reduction at this dosage”.

And the Activity [2]?
Its Activity is 29.

For `Cc1sc(-c2ccccc2)nc1COc1ccc(CCCC2OC(=O)NC2=O)cc1` (single isomer, unassigned; (+)), which ED25 (Mus musculus [3]) is on record?
Its ED25 is 1.44 mg/kg/day.

And the ED25 (Rattus norvegicus [4])?
The ED25 was 0.23 mg/kg/day.

And the pEC50 (RXR alpha/PPAR gamma)?
The pEC50 was 6.57.

What does the source list for `COc1cc(CCCC2OC(=O)NC2=O)ccc1OCc1nc(-c2ccco2)oc1C` (single isomer, unassigned; (-))?
Concentration (Rattus norvegicus [5]): 0.04 µg/mL; Concentration (Rattus norvegicus [6]): 0.05 µg/mL; Concentration (Rattus norvegicus [7]): 1.61 µg/mL; Concentration (Rattus norvegicus [8]): 0.07 µg/mL; Concentration (Rattus norvegicus [9]): 0.04 µg/mL; Concentration (Rattus norvegicus [10]): 4.3 µg/mL; Concentration (Rattus norvegicus [11]): 0.07 µg/mL; Concentration (Rattus norvegicus [12]): 2.94 µg/mL; Concentration (Rattus norvegicus [13]): 0.04 µg/mL; Concentration (Rattus norvegicus [14]): 3.97 µg/mL; Concentration (Rattus norvegicus [15]): 3.65 µg/mL; Concentration (Rattus norvegicus [16]): 4.78 µg/mL

Which Activity (Mus musculus [17]) does the source give for `Cc1oc(-c2ccccc2)nc1CCOc1ccc(CCCC2SC(=O)NC2=O)cc1` (centres undefined) here?
Its Activity is 35.

And the Activity [18]?
The Activity was 18.

What about the Activity [2] of the same compound?
The Activity was 26.

And the Activity [19]?
Its Activity is 42.

Which ED25 (Mus musculus [20]) does the source give for `CCc1ccc(CCOc2ccc(CC3SC(=O)NC3=O)cc2)nc1.Cl` (centres undefined) [PIOGLITAZONE HYDROCHLORIDE] here?
The ED25 was 6 mg/kg/day.

And the ED25 (Rattus norvegicus [21])?
Its ED25 is 0.5 mg/kg/day.

Which Concentration (Rattus norvegicus [22]) does the source give for `COc1cc(CCCC2OC(=O)NC2=O)ccc1OCc1nc(-c2ccco2)oc1C` (stereo in doubt; (+)-64) here?
The Concentration was 0.02 µg/mL.

What about the Concentration (Rattus norvegicus [23]) of the same compound?
The Concentration was 6.06 µg/mL.

And the Concentration (Rattus norvegicus [24])?
Its Concentration is 4.78 µg/mL.

What about the Concentration (Rattus norvegicus [25]) of the same compound?
Its Concentration is 0.02 µg/mL.

And the Concentration (Rattus norvegicus [26])?
Its Concentration is 0.02 µg/mL.

What about the Concentration (Rattus norvegicus [27]) of the same compound?
The Concentration was 0.02 µg/mL.

And the Concentration (Rattus norvegicus [28])?
The Concentration was 1.46 µg/mL.

What about the Concentration (Rattus norvegicus [29]) of the same compound?
The Concentration was 3.19 µg/mL.

What about the Concentration (Rattus norvegicus [30]) of the same compound?
Its Concentration is 5.13 µg/mL.

What about the Concentration (Rattus norvegicus [31]) of the same compound?
Its Concentration is 0.02 µg/mL.

And the Concentration (Rattus norvegicus [32])?
The Concentration was 6.46 µg/mL.
